Reference: ChEMBL document CHEMBL1142155, “Human beta-defensins kill Candida albicans in an energy-dependent and salt-sensitive manner without causing membrane disruption” (2007)
Calls of active or inactive are those of the source. The rule behind the calls is not given here.

How the values were obtained:
Candida albicans [1] = assay: Induction of ATP efflux in Candida albicans CAF4-2 at 11.6 uM; type: functional, organism-based
In short: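 C. albicans CAF4-2 (10⁴ cells) mixed with peptide (Hst 5 31 μM, hBD-2 11.6 μM, hBD-3 1 μM), some cells pretreated 2 h with 1 mM NaN₃; extracellular ATP read by luminometry at 0, 5, 15, 30, 45 and 60 min; quantified against per-experiment ATP standard curves as pmol ATP per 10⁴ cells.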

Candida albicans [2] = assay: Induction of membrane permeabilization in Candida albicans assessed as calcein release at 11.6 uM after 90 min; type: functional
In short: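 Early-stationary C. albicans loaded with 5 μM (final) calcein-AM, 2 h room temperature, washed four times; 10⁶ cells with peptide, fluorescence (ex 485/em 530 nm) read every 5 min for 90 min; 100% from boiled cells (10 min), background from untreated cells; % release = (I_r − I_bkg)/(I_int − I_bkg) × 100; three independent experiments, mean ± SD.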

Candida albicans [3] = assay: Induction of ATP efflux in Candida albicans CAF4-2 at 31 uM in presence of 1 mM sodium azide; type: functional, organism-based
In short: (§1)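 10⁴ C. albicans cells given 31 μM Hst 5 or 1 μM hBD-3, with or without 2 h pretreatment in 1 mM NaN₃. Extracellular ATP read by luminometry at 0, 5, 15, 30, 45 and 60 min. Values come from per-experiment ATP standard curves, as pmol ATP per 10⁴ cells.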

Nakaseomyces glabratus [4] = assay: Fungicidal activity against Candida glabrata 931010 at 31 uM; type: functional
Candida albicans [5] = assay: Induction of membrane permeabilization in Candida albicans assessed as calcein release at 32 uM after 90 min; type: functional
In short: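 Early-stationary yeast washed in 10 mM NaPB, loaded at 10⁷/ml with 5 μM (final) calcein-AM for 2 h at room temperature, then washed four times; 10⁶ cells given 0.8 μM hBD-3 or 32 μM Hst 5. Fluorescence (ex 485/em 530 nm) read every 5 min for 90 min. Percent release = (I_r − I_bkg)/(I_int − I_bkg) × 100, where I_int comes from boiling 10 min. Mean ± SD of three experiments.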

Candida albicans [6] = assay: Induction of ATP efflux in Candida albicans CAF4-2 at 31 uM; type: functional, organism-based; in short: as §1
Nakaseomyces glabratus [7] = assay: Fungicidal activity against Candida glabrata 932474 at 31 uM; type: functional
Candida albicans [8] = assay: Fungicidal activity against Candida albicans CAF4-2 at 31 uM; type: functional
Candida albicans [9] = assay: Cell death in Candida albicans CAF4-2 at <= 0.6 uM in the presence of 1 mM NaN3 relative to control; type: functional
Candida albicans [10] = assay: Cell death in Candida albicans CAF4-2 at >= 0.8 uM in presence of 1 mM NaN3 relative to control
Candida albicans [11] = assay: Fungicidal activity against Candida albicans CAF4-2 at 0.8 uM; type: functional
Nakaseomyces glabratus [12] = assay: Fungicidal activity against Candida glabrata 931010 at 0.8 uM; type: functional
Candida albicans [13] = assay: Antimicrobial activity against Candida albicans at 1.0 uM in presence of 50 mM NaPB; type: functional
In short: (§2)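 YNB-grown yeast washed twice and resuspended at 10⁶ cells/ml in 10, 20, 50 or 100 mM sodium phosphate buffer, pH 7.4; peptide 0.2 to 1.0 μM for 1 h at 30°C. Diluted aliquots of 500 cells plated on YNB agar, 48 h at room temperature. Loss of viability = [1 − (treated colonies/buffer-only colonies)] × 100; at least three independent experiments.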

Candida albicans [14] = assay: Antimicrobial activity against Candida albicans at 1.0 uM in presence of 10 mM NaPB; type: functional; in short: as §2
Nakaseomyces glabratus [15] = assay: Fungicidal activity against Candida glabrata 932474 at 0.8 uM; type: functional
Candida albicans [16] = assay: Antimicrobial activity against Candida albicans at 1.0 uM in presence of 20 mM NaPB; type: functional; in short: as §2
Candida albicans [17] = assay: Antimicrobial activity against Candida albicans at 11.6 uM in presence of 100 mM NaPB; type: functional
In short: (§3)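 YNB-grown C. albicans (CAF4-2) washed and resuspended at 10⁶ cells/ml in 10, 20, 50 or 100 mM sodium phosphate buffer pH 7.4; peptide 2.9 to 11.6 μM, 1 h at 30°C; 500-cell aliquots plated on YNB agar, 48 h room temperature; loss of viability = [1 − (treated/buffer-only colonies)] × 100; at least three independent experiments, mean ± SD.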

Candida albicans [18] = assay: Survival of Candida albicans at 11.6 uM in presence of 5 mM CaCl2; type: functional
In short: (§4)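 Cells at 10⁶/ml in 10 mM sodium phosphate pH 7.4 supplemented with 0.5, 1, 5 or 25 mM CaCl₂, MgCl₂, NaCl or KCl; hBD-2 11.6 μM for 1 h at 30°C; colonies counted on YNB agar after 48 h at room temperature; survival relative to buffer-only cells; at least three independent experiments, mean ± SD.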

Candida albicans [19] = assay: Survival of Candida albicans at 11.6 uM in presence of 0.5 mM NaCl; type: functional; in short: as §4
Candida albicans [20] = assay: Survival of Candida albicans at 11.6 uM in presence of 0.5 mM CaCl2; type: functional; in short: as §4
Nakaseomyces glabratus [21] = assay: Fungicidal activity against Candida glabrata 931010 at 11.6 uM; type: functional
In short: (§5)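 C. albicans CAF4-2 and C. glabrata 931010 or 932474 at 10⁶/ml in 10 mM sodium phosphate pH 7.4, exposed to one peptide concentration (Hst 5 31 μM, hBD-2 11.6 μM, hBD-3 0.8 μM); 500-cell aliquots plated on YNB agar for 48 h at room temperature; loss of viability versus buffer-only control; triplicate.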

Candida albicans [22] = assay: Survival of Candida albicans at 11.6 uM in presence of 0.5 mM KCl; type: functional; in short: as §4
Nakaseomyces glabratus [23] = assay: Fungicidal activity against Candida glabrata 932474 at 11.6 uM; type: functional; in short: as §5
Candida albicans [24] = assay: Survival of Candida albicans at 11.6 uM in presence of 0.5 mM MgCl2; type: functional; in short: as §4
Candida albicans [25] = assay: Cell death in Candida albicans CAF4-2 in presence of 1 mM NaN3 relative to control; type: functional
Candida albicans [26] = assay: Survival of Candida albicans at 11.6 uM in presence of 5 mM MgCl2; type: functional; in short: as §4
Candida albicans [27] = assay: Antimicrobial activity against Candida albicans at 11.6 uM in presence of 20 mM NaPB; type: functional; in short: as §3
Candida albicans [28] = assay: Antimicrobial activity against Candida albicans at 11.6 uM in presence of 50 mM NaPB; type: functional; in short: as §3
Candida albicans [29] = assay: Fungicidal activity against Candida albicans CAF4-2 at 11.6 uM; type: functional; in short: as §5
Candida albicans [30] = assay: Antimicrobial activity against Candida albicans at 11.6 uM in presence of 10 mM NaPB; type: functional; in short: as §3

CC[C@H](C)[C@H](NC(=O)CN)C(=O)NCC(=O)N[C@@H](CC(=O)O)C(=O)N1CCC[C@H]1C(=O)N[C@H](C(=O)N[C@H](C(=O)N[C@@H](CS)C(=O)N[C@@H](CC(C)C)C(=O)N[C@@H](CCCCN)C(=O)N[C@@H](CO)C(=O)NCC(=O)N[C@@H](C)C(=O)N[C@H](C(=O)N[C@@H](CS)C(=O)N[C@@H](Cc1cnc[nH]1)C(=O)N1CCC[C@H]1C(=O)N[C@H](C(=O)N[C@@H](Cc1ccccc1)C(=O)N[C@@H](CS)C(=O)N1CCC[C@H]1C(=O)N[C@@H](CCCNC(=N)N)C(=O)N[C@@H](CCCNC(=N)N)C(=O)N[C@@H](Cc1ccc(O)cc1)C(=O)N[C@@H](CCCCN)C(=O)N[C@@H](CCC(N)=O)C(=O)N[C@H](C(=O)NCC(=O)N[C@H](C(=O)N[C@@H](CS)C(=O)NCC(=O)N[C@@H](CC(C)C)C(=O)N1CCC[C@H]1C(=O)NCC(=O)N[C@H](C(=O)N[C@@H](CCCCN)C(=O)N[C@@H](CS)C(=O)N[C@@H](CS)C(=O)N[C@@H](CCCCN)C(=O)N[C@@H](CCCCN)C(=O)N1CCC[C@H]1C(=O)O)[C@H](C)O)[C@H](C)O)[C@@H](C)CC)C(C)C)[C@@H](C)CC)[C@H](C)O)C(C)C
Activity (Candida albicans [1]): Active | Activity (Candida albicans [2]): 10.3%

C[C@H](NC(=O)[C@H](Cc1cnc[nH]1)NC(=O)[C@H](CO)NC(=O)[C@@H](N)CC(=O)O)C(=O)N[C@@H](CCCCN)C(=O)N[C@@H](CCCNC(=N)N)C(=O)N[C@@H](Cc1cnc[nH]1)C(=O)N[C@@H](Cc1cnc[nH]1)C(=O)NCC(=O)N[C@@H](Cc1ccc(O)cc1)C(=O)N[C@@H](CCCCN)C(=O)N[C@@H](CCCNC(=N)N)C(=O)N[C@@H](CCCCN)C(=O)N[C@@H](Cc1ccccc1)C(=O)N[C@@H](Cc1cnc[nH]1)C(=O)N[C@@H](CCC(=O)O)C(=O)N[C@@H](CCCCN)C(=O)N[C@@H](Cc1cnc[nH]1)C(=O)N[C@@H](Cc1cnc[nH]1)C(=O)N[C@@H](CO)C(=O)N[C@@H](Cc1cnc[nH]1)C(=O)N[C@@H](CCCNC(=N)N)C(=O)NCC(=O)N[C@@H](Cc1ccc(O)cc1)C(=O)O [HISTATIN 5]
Activity (Candida albicans [3]): inactive | Activity (Nakaseomyces glabratus [4]): 12.2% | Activity (Candida albicans [5]): 11% | Activity (Candida albicans [6]): Active | Activity (Nakaseomyces glabratus [7]): 29.4% | Activity (Candida albicans [8]): 97.5%

CC[C@H](C)[C@H](NC(=O)CN)C(=O)N[C@H](C(=O)N[C@@H](CC(N)=O)C(=O)N[C@H](C(=O)N[C@@H](CC(C)C)C(=O)N[C@@H](CCC(N)=O)C(=O)N[C@@H](CCCCN)C(=O)N[C@@H](Cc1ccc(O)cc1)C(=O)N[C@@H](Cc1ccc(O)cc1)C(=O)N[C@@H](CS)C(=O)N[C@@H](CCCNC(=N)N)C(=O)N[C@H](C(=O)N[C@@H](CCCNC(=N)N)C(=O)NCC(=O)NCC(=O)N[C@@H](CCCNC(=N)N)C(=O)N[C@@H](CS)C(=O)N[C@@H](C)C(=O)N[C@H](C(=O)N[C@@H](CC(C)C)C(=O)N[C@@H](CO)C(=O)N[C@@H](CS)C(=O)N[C@@H](CC(C)C)C(=O)N1CCC[C@H]1C(=O)N[C@@H](CCCCN)C(=O)N[C@@H](CCC(=O)O)C(=O)N[C@@H](CCC(=O)O)C(=O)N[C@@H](CCC(N)=O)C(=O)N[C@H](C(=O)NCC(=O)N[C@@H](CCCCN)C(=O)N[C@@H](CS)C(=O)N[C@@H](CO)C(=O)N[C@H](C(=O)N[C@@H](CCCNC(=N)N)C(=O)NCC(=O)N[C@@H](CCCNC(=N)N)C(=O)N[C@@H](CCCCN)C(=O)N[C@@H](CS)C(=O)N[C@@H](CS)C(=O)N[C@@H](CCCNC(=N)N)C(=O)N[C@@H](CCCNC(=N)N)C(=O)N[C@@H](CCCCN)C(=O)N[C@@H](CCCCN)C(=O)O)[C@@H](C)O)[C@@H](C)CC)C(C)C)C(C)C)[C@@H](C)O)[C@@H](C)CC
Activity (Candida albicans [9]): <10% | Activity (Candida albicans [10]): 36% | Activity (Candida albicans [11]): 98.2% | Activity (Nakaseomyces glabratus [12]): 11.5% | Activity (Candida albicans [13]): 18% | Activity (Candida albicans [14]): 98.2% | Activity (Nakaseomyces glabratus [15]): 53.2% | Activity (Candida albicans [16]): 63%

CC[C@H](C)[C@H](NC(=O)CN)C(=O)NCC(=O)N[C@@H](CC(=O)O)C(=O)N1CCC[C@H]1C(=O)N[C@H](C(=O)N[C@H](C(=O)N[C@@H](CS)C(=O)N[C@@H](CC(C)C)C(=O)N[C@@H](CCCCN)C(=O)N[C@@H](CO)C(=O)NCC(=O)N[C@@H](C)C(=O)N[C@H](C(=O)N[C@@H](CS)C(=O)N[C@@H](Cc1cnc[nH]1)C(=O)N1CCC[C@H]1C(=O)N[C@H](C(=O)N[C@@H](Cc1ccccc1)C(=O)N[C@@H](CS)C(=O)N1CCC[C@H]1C(=O)N[C@@H](CCCNC(=N)N)C(=O)N[C@@H](CCCNC(=N)N)C(=O)N[C@@H](Cc1ccc(O)cc1)C(=O)N[C@@H](CCCCN)C(=O)N[C@@H](CCC(N)=O)C(=O)N[C@H](C(=O)NCC(=O)N[C@H](C(=O)N[C@@H](CS)C(=O)NCC(=O)N[C@@H](CC(C)C)C(=O)N1CCC[C@H]1C(=O)NCC(=O)N[C@H](C(=O)N[C@@H](CCCCN)C(=O)N[C@@H](CS)C(=O)N[C@@H](CS)C(=O)N[C@@H](CCCCN)C(=O)N[C@@H](CCCCN)C(=O)N1CCC[C@H]1C(=O)O)[C@@H](C)O)[C@@H](C)O)[C@@H](C)CC)C(C)C)[C@@H](C)CC)[C@@H](C)O)C(C)C
Activity (Candida albicans [17]): 24% | Activity (Candida albicans [18]): 86% | Activity (Candida albicans [19]): 24% | Activity (Candida albicans [20]): 69% | Activity (Nakaseomyces glabratus [21]): 20.2% | Activity (Candida albicans [22]): 18% | Activity (Nakaseomyces glabratus [23]): 89.6% | Activity (Candida albicans [24]): 58.4% | Activity (Candida albicans [25]): 15% | Activity (Candida albicans [26]): 97.6% | Activity (Candida albicans [27]): 54% | Activity (Candida albicans [28]): 29% | Activity (Candida albicans [29]): 95% | Activity (Candida albicans [30]): 95%
